From ChEMBL document CHEMBL4184227, “Surrogating and redirection of pyrazolo[1,5-a]pyrimidin-7(4H)-one core, a novel class of potent and selective DPP-4 inhibitors” (Bioorg Med Chem, 2018)

What was measured:
[1] = molecular target: Dipeptidyl peptidase 8 (Homo sapiens, UniProt Q6V1X1); assay: Inhibition of recombinant human DPP8 using H-Gly-Pro-AMC as substrate measured after 10 mins by fluorescence assay
Outline: (§1)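 Recombinant human DPP-8 or DPP-9 in 100 mM Tris-HCl, 100 mM NaCl, pH 7.8 was combined with inhibitor and H-Gly-Pro-AMC substrate (303 final). The mixture was incubated at 37 °C for 10 min, then fluorescence was read at ex 380/em 460 nm; values are means of three experiments.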

[2] = molecular target: Dipeptidyl peptidase 9 (Homo sapiens, UniProt Q86TI2); assay: Inhibition of recombinant human DPP9 using H-Gly-Pro-AMC as substrate measured after 10 mins by fluorescence assay; outline: as §1
Dipeptidyl peptidase 9, sequence (Q86TI2 whole entry): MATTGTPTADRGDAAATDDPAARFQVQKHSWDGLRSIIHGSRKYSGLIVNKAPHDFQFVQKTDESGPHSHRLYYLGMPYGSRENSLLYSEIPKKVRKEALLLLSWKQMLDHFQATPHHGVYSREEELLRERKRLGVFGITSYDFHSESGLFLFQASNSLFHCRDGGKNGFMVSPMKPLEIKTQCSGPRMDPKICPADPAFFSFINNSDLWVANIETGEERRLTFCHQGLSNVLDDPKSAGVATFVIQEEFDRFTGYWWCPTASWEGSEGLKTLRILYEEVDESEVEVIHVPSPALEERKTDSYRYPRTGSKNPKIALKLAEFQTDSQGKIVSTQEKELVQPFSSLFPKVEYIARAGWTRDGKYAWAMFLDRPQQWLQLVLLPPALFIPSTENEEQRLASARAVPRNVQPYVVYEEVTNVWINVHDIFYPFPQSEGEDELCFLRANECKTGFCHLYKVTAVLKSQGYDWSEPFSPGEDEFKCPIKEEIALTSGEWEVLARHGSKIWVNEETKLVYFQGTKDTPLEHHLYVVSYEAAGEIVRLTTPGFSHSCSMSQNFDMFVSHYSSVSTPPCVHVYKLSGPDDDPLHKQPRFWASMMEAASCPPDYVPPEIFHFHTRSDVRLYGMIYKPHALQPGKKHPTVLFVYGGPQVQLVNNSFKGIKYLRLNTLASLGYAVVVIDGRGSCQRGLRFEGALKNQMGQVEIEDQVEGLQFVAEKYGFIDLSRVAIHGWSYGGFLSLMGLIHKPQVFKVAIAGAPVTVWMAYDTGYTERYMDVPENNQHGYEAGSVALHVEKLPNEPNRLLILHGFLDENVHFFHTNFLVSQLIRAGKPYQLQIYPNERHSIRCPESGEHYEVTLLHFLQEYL

[3] = test system: HepG2; assay: Cytotoxicity against human HepG2 cells assessed as reduction in cell viability at 100 uM after 48 hrs by MTT assay; type: cell-based; conditions: hepg2, 48 h
Outline: (§2)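 HepG2 cells in DMEM were exposed to compound in DMSO at 1–100 μM final, or DMSO alone as negative control, for 48 h. MTT (5 mg/ml, 20 µL) was then added for 6 h, the supernatant removed and the formazan dissolved in DMSO. Absorbance was read at 490 nm; viability is expressed versus control; mean ± SD, n=3.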

[4] = test system: HepG2; assay: Cytotoxicity against human HepG2 cells assessed as reduction in cell viability after 48 hrs by MTT assay; type: cell-based; conditions: hepg2, 48 h; outline: as §2
[5] = test system: Mus musculus; assay: Antidiabetic activity in ip dosed C57BL/6 mouse as reduction in blood glucose level administered as single dose pretreated for 30 mins followed by dextrose-challenge measured up to 2 hrs by IPGTT; type: functional, organism-based
Outline: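 Diabetic male mice (strain given as C57BL/6 and as BALB/c) received a single intraperitoneal dose of 1, 5 or 10 mg/kg, or saline as control, 30 min before an injected dextrose challenge (2 g/kg). Blood glucose was read at 0, 0.5, 1, 1.5 and 2 h, and glucose AUC was computed over 0–120 min; mean ± SD, n = 4.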

[6] = species on record: Mus musculus; assay: animal or person; conditions: C57BL/6, ip, read-out: MED
[7] = Cytotoxicity against human HepG2 cells assessed as cell viability at 100 uM after 48 hrs by MTT assay relative to control; type: cell-based; conditions: read-out: Activity; outline: as §2

Dipeptidyl peptidase 8, sequence (Q6V1X1 whole entry): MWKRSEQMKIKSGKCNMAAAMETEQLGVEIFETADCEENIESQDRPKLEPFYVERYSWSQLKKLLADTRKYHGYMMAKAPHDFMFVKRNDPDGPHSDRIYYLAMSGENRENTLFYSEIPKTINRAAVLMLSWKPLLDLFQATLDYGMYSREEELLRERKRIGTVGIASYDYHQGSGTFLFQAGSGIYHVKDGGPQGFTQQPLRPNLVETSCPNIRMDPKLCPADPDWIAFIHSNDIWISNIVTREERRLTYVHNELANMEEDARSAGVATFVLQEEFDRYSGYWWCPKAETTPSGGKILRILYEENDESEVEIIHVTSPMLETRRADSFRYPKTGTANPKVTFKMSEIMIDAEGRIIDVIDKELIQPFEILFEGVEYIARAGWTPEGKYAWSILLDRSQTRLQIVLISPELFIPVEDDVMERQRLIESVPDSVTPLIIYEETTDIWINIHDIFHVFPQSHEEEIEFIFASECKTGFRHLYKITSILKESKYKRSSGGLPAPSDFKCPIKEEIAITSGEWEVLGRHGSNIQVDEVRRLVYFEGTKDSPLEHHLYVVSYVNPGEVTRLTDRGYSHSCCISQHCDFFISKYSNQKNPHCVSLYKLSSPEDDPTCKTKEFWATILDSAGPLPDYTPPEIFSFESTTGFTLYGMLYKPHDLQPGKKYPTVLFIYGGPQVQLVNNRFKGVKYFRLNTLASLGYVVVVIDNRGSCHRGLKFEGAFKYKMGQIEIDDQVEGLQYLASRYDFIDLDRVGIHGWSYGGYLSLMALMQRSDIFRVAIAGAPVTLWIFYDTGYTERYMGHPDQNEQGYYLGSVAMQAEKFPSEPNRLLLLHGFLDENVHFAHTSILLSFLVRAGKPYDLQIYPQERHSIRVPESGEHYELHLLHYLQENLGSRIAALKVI

| Structure (SMILES) | IC50 [1] | IC50 [2] | Activity [3] | Activity [4] | Activity [5] | minimal effective dose [6] | viability at 48 h, 100 µM [7] |
| --- | --- | --- | --- | --- | --- | --- | --- |
| Cc1ccc(Cn2c(N3CCC[C@@H](N)C3)cc(=O)n3nccc23)cc1 | > 100 µM | > 100 µM |  |  |  |  |  |
| N#Cc1ccccc1Cc1c(Cl)nc2ccnn2c1N1CCC[C@@H](N)C1 | > 100 µM | > 100 µM | Toxic | Dose-dependent effect |  |  |  |
| N#Cc1ccccc1Cn1c(N2CCNCC2)cc(=O)n2nccc12 | > 100 µM | > 100 µM |  | Dose-dependent effect | Dose-dependent effect | 1 mg/kg | > 60% |
| O=c1cc(N2CCNCC2)n(Cc2ccccc2)c2ccnn12 | > 100 µM | > 100 µM |  |  |  |  |  |
| Cc1ccc(Cn2c(N3CCNCC3)cc(=O)n3nccc23)cc1 | > 100 µM | > 100 µM |  |  |  |  |  |
| N#Cc1ccccc1Cn1c(N2CCC[C@@H](N)C2)cc(=O)n2nccc12 | > 100 µM | > 100 µM |  |  |  |  |  |
| O=c1cc(N2CCNCC2)n(Cc2ccccc2[N+](=O)[O-])c2ccnn12 | > 100 µM | > 100 µM |  |  |  |  |  |
